The structures appear in SMILES notation. Bounds are passed on as bounds.

Assay [1] has as its system T98G. Kind of assay: Cytotoxicity against apoptotic-resistant human T98G cells assessed as growth inhibition after 72 hrs by MTT-based colorimetric assay. The class given is functional, cell-based. The settings on record: Homo sapiens, T98G, 72 h. The method in brief: (§1)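 MTT colorimetric assay, 72 h exposure to the fumarate salt. Read-out is reduction of MTT to formazan by living cells. IC50 is the concentration that reduces the whole cell population by 50%. Six replicates per condition. Where compounds were not tested on every line, apoptosis-sensitive lines were PC3, MCF-7, LoVo and B16F10, and apoptosis-resistant lines were U373, T98G, A549 and SK-MEL-28.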
(In general: Formazan colour is commonly taken as a measure of viable cells.)

In assay [2] the test system is PC-3. Description: Cytotoxicity against apoptotic-sensitive human PC3 cells assessed as growth inhibition after 72 hrs by MTT-based colorimetric assay. Format: functional, cell-based. The settings on record: Homo sapiens, PC-3, 72 h. The method in brief: as §1
For assay [3], the system named is LoVo. Kind of assay: Cytotoxicity against apoptotic-sensitive human LoVo cells assessed as growth inhibition after 72 hrs by MTT-based colorimetric assay. The settings on record: Homo sapiens, LoVo, 72 h. Format: functional, cell-based. The method, boiled down:
as §1

Assay [4] in a line: Cytotoxicity against apoptotic-resistant human U373 cells assessed as growth inhibition after 72 hrs by MTT-based colorimetric assay. The conditions noted are these: Homo sapiens, U373 MG, 72 h. Format: functional, cell-based, U-373MG ATCC. The method, boiled down:
as §1

Assay [5] concerns SK-MEL-28. Description: Cytotoxicity against apoptotic-resistant human SK-MEL-28 cells assessed as growth inhibition after 72 hrs by MTT-based colorimetric assay. The class given is functional, cell-based. The conditions noted are these: Homo sapiens, SK-MEL-28, 72 h. The method in brief: as §1
For assay [6], the system named is A549. Description: Cytotoxicity against apoptotic-resistant human A549 cells assessed as growth inhibition after 72 hrs by MTT-based colorimetric assay. The class given is functional, cell-based. The settings on record: Homo sapiens, A549, 72 h. The method in brief:
as §1

For assay [7], the system named is MCF7. Description: Cytotoxicity against apoptotic-sensitive human MCF7 cells assessed as growth inhibition after 72 hrs by MTT-based colorimetric assay. Format: functional, cell-based. The settings on record: Homo sapiens, MCF7, 72 h. The method, boiled down: as §1

With `C=CCCCCOc1ncc(-c2ccccc2OC)n1C`, the IC50 is 5 µM in assay [1]; 24 µM in assay [2]; 4 µM in assay [3]; 9 µM in assay [4]; 13 µM in assay [5]; 5 µM in assay [6]. Besides, the 50% inhibitory concentration (IC50) in assay [7] was 5 µM.

Regarding `C=CCCCCOc1cc2ccccc2cc1-c1cnc(OCCCCC=C)n1C`, the IC50 in assay [1] came out at 40 µM; in assay [2], 38 µM; in assay [3], 25 µM; in assay [4] it was 33 µM; in assay [5] it was 59 µM; in assay [6], 16 µM. The IC50 in assay [7] is 37 µM.

For `C=CCCCCOc1cc(F)ccc1-c1cnc(OCCC=C)n1C`, the IC50 in assay [1] is > 100 µM; in assay [2], 64 µM; in assay [3], 45 µM; in assay [4], > 100 µM; in assay [5], 83 µM; in assay [6], 74 µM. For the same compound, in assay [7], the IC50 worked out at 59 µM.

For `C=CCCCCOc1ccccc1-c1cnc(OC)n1C`, the concentration for half-maximal inhibition (IC50) in assay [1] is > 100 µM; in assay [2], 86 µM; in assay [3], 47 µM; in assay [4], > 100 µM; in assay [5], 85 µM; in assay [6], 80 µM. In assay [7], the IC50 came to 98 µM.

On to `Cn1c2cnc1NC(=O)CCCCCCCCCOc1ccccc1-2`, for which the IC50 is 64 µM in assay [1]; 61 µM in assay [2]; 33 µM in assay [3]; 38 µM in assay [4]; 59 µM in assay [5]; 43 µM in assay [6]. For the same compound, the IC50 in assay [7] came out at 61 µM.

On to `Cn1c2cnc1OCCCCCCCCOc1cc(F)ccc1-2`, for which the IC50 in assay [1] was found to be 69 µM; in assay [2] it was 46 µM; in assay [3] it was 32 µM; in assay [4] it was 70 µM; in assay [5], 58 µM; in assay [6] it was 43 µM. Besides, the half-inhibitory concentration (IC50) in assay [7] is 35 µM.

As to `C=CCCCCOc1ccccc1-c1cnc(S(=O)(=O)c2ccccc2)n1C`, the IC50 in assay [1] came to 71 µM; in assay [2], 33 µM; in assay [3], 27 µM; in assay [4], 63 µM; in assay [5] it was 38 µM; in assay [6] it was 38 µM. Besides, the IC50 in assay [7] was 25 µM.

With `Cn1c2cnc1OCCCCCCCCOc1cc3ccccc3cc1-2`, the IC50 amounted to 32 µM in assay [1]; 25 µM in assay [2]; 16 µM in assay [3]; 24 µM in assay [4]; 23 µM in assay [5]; 26 µM in assay [6]. Further, in assay [7], the IC50 is 19 µM.

In the case of `Cn1c2cnc1OCCCCCCCCCCOc1ccccc1-2`, the IC50 in assay [1] is 41 µM; in assay [2], 31 µM; in assay [3], 33 µM; in assay [4], 31 µM; in assay [5] it was 31 µM; in assay [6], 48 µM. In addition, the IC50 in assay [7] turned out to be 24 µM.

In the case of `COc1ccccc1-c1cnc(OC)n1C`, the half-inhibitory concentration (IC50) in assay [1] was > 100 µM; in assay [2], > 100 µM; in assay [3], 73 µM; in assay [4], > 100 µM; in assay [5], > 100 µM; in assay [6] it was > 100 µM. Further, in assay [7], the IC50 was > 100 µM.

As for `Cn1c(-c2ccccc2O)cnc1S(=O)(=O)c1ccccc1`, the IC50 in assay [1] is > 100 µM; in assay [2], > 100 µM; in assay [3] it was 56 µM; in assay [4], > 100 µM; in assay [5], > 100 µM; in assay [6] it was > 100 µM. In assay [7], the half-inhibitory concentration (IC50) is > 100 µM.

As for `C=CCCCCOc1ccccc1-c1cnc(OCCC=C)n1C`, the IC50 in assay [1] was found to be 29 µM; in assay [2], 19 µM; in assay [3] it was 12 µM; in assay [4], 33 µM; in assay [5] it was 17 µM; in assay [6], 9 µM. Moreover, in assay [7], the IC50 is 8 µM.

Consider `C=CCCCCOc1ccc(F)cc1-c1cnc(OCCC=C)n1C`, for which the half-maximal inhibitory concentration (IC50) in assay [1] came out at 87 µM; in assay [2] it was 52 µM; in assay [3], 38 µM; in assay [4], 73 µM; in assay [5], 82 µM; in assay [6] it was 61 µM. Also, in assay [7], the half-inhibitory concentration (IC50) was determined as 43 µM.

For the compound `Cn1c2cnc1OCCCCCCCCOc1ccc(F)cc1-2`, the IC50 in assay [1] was determined as 77 µM; in assay [2], 52 µM; in assay [3] it was 43 µM; in assay [4] it was 73 µM; in assay [5] it was 72 µM; in assay [6], 58 µM. Moreover, the IC50 in assay [7] amounted to 52 µM.

On to `C=CCCCCCOc1ncc(-c2ccccc2OCCCCC=C)n1C`, for which the IC50 in assay [1] came out at 63 µM; in assay [2], 70 µM; in assay [3] it was 32 µM; in assay [4], 76 µM; in assay [5], 79 µM; in assay [6], 62 µM. Moreover, in assay [7], the half-maximal inhibitory concentration (IC50) came out at 63 µM.

As usually defined, the IC50 is the concentration that gives 50% inhibition.

These data come from ChEMBL document CHEMBL3091366, “New 5-Aryl-1H-imidazoles display in vitro antitumor activity against apoptosis-resistant cancer models, including melanomas, through mitochondrial targeting” (J Med Chem, 2013).
